Results: ChEMBL document CHEMBL4622842, “Optimization and biological evaluation of imidazopyridine derivatives as a novel scaffold for γ-secretase modulators with oral efficacy against cognitive deficits in Alzheimer's disease model mice” (Bioorg Med Chem, 2020)
Active and inactive are the calls of the source. The calls are words filed in the database; no cut-off is given here.

Experiments:
[1] = Drug concentration in brain of Sprague-Dawley rat at 30 mg/kg, po measured after 3 hrs by LC/MS-MS analysis; assay type: ADME, organism-based; settings: in vivo
Summary of the method: (§1)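 Nonfasted 6-week-old male SD rats (n = 2 or 3) received a single oral dose of 10 or 30 mg/kg as a suspension in 0.5% (w/v) methylcellulose. Plasma and brain were sampled 3 h post-dose, proteins were precipitated with acetonitrile, and drug was quantified by LC-MS/MS. Values are the mean of two or three rats. The brain/plasma ratio was taken from these concentrations.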

[2] = Intrinsic clearance in rat liver microsomes at 0.2 uM incubated upto 45 mins by LC/MS-MS analysis; assay type: ADME, Microsome; settings: for CLint scaled at 0.2 µM: liver microsomes
Summary of the method: (§2)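 Test compound at 0.2 μM incubated at 37 °C with pooled rat or mouse liver microsomes (0.2 mg protein/mL), 1 mM NADPH and 0.1 mM EDTA in 100 mM Na+-K+ phosphate, pH 7.4. Samples taken at 0, 15, 30 and 45 min; compound/internal-standard peak areas measured by LC-MS/MS to calculate CLint (mL/min/kg). Mean of duplicate experiments.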

[3] = Ratio of drug concentration in plasma of Sprague-Dawley rat at 30 mg/kg, po to IC50 of gamma-secretase in human SK-N-BE cells; assay type: ADME, organism-based; settings: in vivo
[4] = Drug concentration in plasma of Sprague-Dawley rat at 30 mg/kg, po measured after 3 hrs by LC/MS-MS analysis; assay type: ADME, organism-based; summary of the method: as §1
[5] = Intrinsic clearance in mouse liver microsomes at 0.2 uM incubated upto 45 mins by LC/MS-MS analysis; assay type: ADME, Microsome; summary of the method: as §2
Rattus norvegicus [6] = test: Reduction in amyloid beta 42 production in Sprague-Dawley rat plasma at 30 mg/kg, po measured after 3 to 4 hrs by ELISA relative to control; assay type: functional
Summary of the method: (§3)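 Nonfasted 6-week-old male SD rats (n = 4 or 5) given a single oral dose of 10 or 30 mg/kg in 0.5% (w/v) methylcellulose. Blood and brain were taken under isoflurane 3 h post-dose (4 h for some entries). Hippocampus was sonicated in 10 volumes of TBS pH 7.4 with protease inhibitors and spun at 100,000g, 4 °C, 1 h. Aβx-42 in supernatant and plasma measured by ELISA; Student's t-test vs vehicle.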

Rattus norvegicus [7] = test: Reduction in amyloid beta 42 production in Sprague-Dawley rat brain at 30 mg/kg, po measured after 3 to 4 hrs by ELISA relative to control; assay type: functional; summary of the method: as §3
[8] = Ratio of drug concentration in brain to blood of Sprague-Dawley rat at 30 mg/kg, po measured after 3 hrs by LC/MS-MS analysis; assay type: ADME, organism-based; settings: brain and blood; summary of the method: as §1
[9] = Ratio of drug concentration in brain of Sprague-Dawley rat at 30 mg/kg, po to IC50 of gamma-secretase in human SK-N-BE cells; assay type: ADME, organism-based; settings: in vivo
Gamma-secretase = test: Inhibition of gamma-secretase in human SK-N-BE cells assessed as decrease in amyloid beta 42 production treated for 6 hrs by ELISA; assay type: cell-based
Summary of the method: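 SK-N-BE(2) human neuroblastoma cells grown in RPMI1640 with 10% FBS and penicillin/streptomycin, plated in 96-well plates overnight, then exposed to a range of drug concentrations in 0.5% DMSO for 6 h. Medium Aβ1-42 was measured by sandwich ELISA (44A3 capture, biotin-82E1 detection, streptavidin-HRP, TMB). Total Aβ was measured by ELISA kit. Mean of two wells.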

[10] = Drug concentration in plasma of Sprague-Dawley rat at 10 mg/kg, po measured after 3 hrs by LC/MS-MS analysis; assay type: ADME, organism-based; summary of the method: as §1
Cytochrome P450 2D6 = Cytochrome P450 2D6 (Homo sapiens, UniProt P10635); test: Inhibition of human recombinant CYP2D6 assessed as reduction in metabolite formation using AMMC as substrate incubated for 20 mins by fluorescence assay; assay type: ADME
Sequence of Cytochrome P450 2D6 (P10635 whole entry): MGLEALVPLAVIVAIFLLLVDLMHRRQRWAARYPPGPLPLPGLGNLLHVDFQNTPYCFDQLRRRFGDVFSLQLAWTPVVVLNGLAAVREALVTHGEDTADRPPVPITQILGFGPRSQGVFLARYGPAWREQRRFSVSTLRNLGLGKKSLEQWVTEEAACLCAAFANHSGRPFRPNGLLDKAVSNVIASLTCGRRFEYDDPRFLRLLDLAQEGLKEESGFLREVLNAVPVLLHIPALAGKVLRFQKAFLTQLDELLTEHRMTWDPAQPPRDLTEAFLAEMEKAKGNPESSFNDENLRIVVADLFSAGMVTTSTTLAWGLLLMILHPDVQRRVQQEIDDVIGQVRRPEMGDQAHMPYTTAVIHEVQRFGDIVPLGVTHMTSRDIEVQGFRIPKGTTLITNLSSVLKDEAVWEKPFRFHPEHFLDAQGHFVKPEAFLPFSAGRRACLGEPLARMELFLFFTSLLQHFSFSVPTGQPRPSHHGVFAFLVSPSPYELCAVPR
Summary of the method: (§4)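 Recombinant human CYP with co-factors, fluorogenic substrate, potassium phosphate buffer pH 7.4 and test compound at 0.31–20 μM, incubated at 37 °C. Substrates and incubation times: CYP1A2, 5 μM CEC, 20 min; CYP2C9, 75 μM MFC, 30 min; CYP2C19, 25 μM CEC, 20 min; CYP2D6, AMMC, 20 min. Stopped with Tris base/acetonitrile; metabolite read by fluorescence. IC50 is the mean of duplicates.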

CYP3A4 [11] = target: T1, CYP3A4 (Homo sapiens, UniProt P08684); test: Inhibition of CYP3A4 in human liver microsome assessed as enzyme residual activity pre-incubated for 0 min followed by midazolam addition incubated for 20 mins by LC-MS/MS analysis relative to control; assay type: ADME; settings: liver microsomes, probe midazolam, read-out: INH
T1 sequence (P08684 whole entry): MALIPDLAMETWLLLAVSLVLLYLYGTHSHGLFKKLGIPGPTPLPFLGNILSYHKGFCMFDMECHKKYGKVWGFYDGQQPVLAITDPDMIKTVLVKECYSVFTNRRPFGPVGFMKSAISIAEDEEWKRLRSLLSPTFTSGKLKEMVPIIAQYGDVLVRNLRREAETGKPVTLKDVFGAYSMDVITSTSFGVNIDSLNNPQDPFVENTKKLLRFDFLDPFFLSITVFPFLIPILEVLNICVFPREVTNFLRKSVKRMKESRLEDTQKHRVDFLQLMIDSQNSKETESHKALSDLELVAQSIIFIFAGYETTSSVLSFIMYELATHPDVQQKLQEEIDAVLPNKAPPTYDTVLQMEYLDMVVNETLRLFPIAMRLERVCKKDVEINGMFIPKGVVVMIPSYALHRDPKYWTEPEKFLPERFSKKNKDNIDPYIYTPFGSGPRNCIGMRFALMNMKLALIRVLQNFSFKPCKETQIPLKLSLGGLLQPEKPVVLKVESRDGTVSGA
Summary of the method: (§5)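 Human liver microsomes at 0.1 mg protein/mL with 1 mM NADPH, 0.1 mM EDTA, 100 mM Na+-K+ phosphate pH 7.4 and 5 μM test compound, preincubated 0 or 30 min at 37 °C. Started with 1.5 μM midazolam, run 20 min, stopped with 80% acetonitrile containing internal standard. Peak-area ratios with compound vs without gave residual activity; mean of duplicates.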

[12] = Drug concentration in brain of Sprague-Dawley rat at 10 mg/kg, po measured after 3 hrs by LC/MS-MS analysis; assay type: ADME, organism-based; settings: in vivo; summary of the method: as §1
Mus musculus = test: Antialzheimer activity in transgenic Tg2576 mouse assessed as improvement of spatial memory impairment at 2 and 6 mg/kg, po administered daily for 8 weeks measured after 3 hrs on day 8 by Y-maze test; assay type: functional, organism-based; settings: in the assay text read “8 days” for “8 weeks”
Summary of the method: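 Female Tg2576 mice, 6 months old, nonfasted (n = 5 or 6), dosed orally once daily for 8 days at 0.6, 2.0, 6.0 or 20 mg/kg as a suspension in 0.5% methyl cellulose. Three hours after the day-8 dose, each mouse started at the end of one arm of a three-arm Y-maze and explored freely for 8 min. Spontaneous alternation was scored; animals with <10 total arm entries were excluded. Student's t-test vs vehicle.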

Cytochrome P450 2C9 = Cytochrome P450 2C9 (Homo sapiens, UniProt P11712); test: Inhibition of human recombinant CYP2C9 assessed as reduction in metabolite formation using MFC as substrate incubated for 30 mins by fluorescence assay; assay type: ADME; summary of the method: as §4
Sequence of Cytochrome P450 2C9 (P11712 whole entry): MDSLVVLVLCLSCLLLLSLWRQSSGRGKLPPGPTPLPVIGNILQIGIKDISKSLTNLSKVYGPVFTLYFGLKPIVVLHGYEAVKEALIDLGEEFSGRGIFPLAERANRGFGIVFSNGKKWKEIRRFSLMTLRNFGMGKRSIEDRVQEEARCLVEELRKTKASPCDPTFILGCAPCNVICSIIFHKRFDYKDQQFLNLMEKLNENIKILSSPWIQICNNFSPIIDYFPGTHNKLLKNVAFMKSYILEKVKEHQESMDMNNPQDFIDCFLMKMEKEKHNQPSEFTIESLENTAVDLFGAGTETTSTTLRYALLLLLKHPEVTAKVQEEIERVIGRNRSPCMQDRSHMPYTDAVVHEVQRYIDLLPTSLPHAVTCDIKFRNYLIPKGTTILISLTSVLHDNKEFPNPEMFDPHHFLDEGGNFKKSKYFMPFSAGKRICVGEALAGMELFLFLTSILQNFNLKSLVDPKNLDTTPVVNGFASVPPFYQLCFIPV

[13] = Ratio of drug concentration in brain to blood of Sprague-Dawley rat at 10 mg/kg, po measured after 3 hrs by LC/MS-MS analysis; assay type: ADME, organism-based; settings: brain and blood; summary of the method: as §1
Cytochrome P450 2C19 = Cytochrome P450 2C19 (Homo sapiens, UniProt P33261); test: Inhibition of human recombinant CYP2C19 assessed as reduction in metabolite formation using CEC as substrate incubated for 20 mins by fluorescence assay; assay type: ADME; summary of the method: as §4
Sequence of Cytochrome P450 2C19 (P33261 whole entry): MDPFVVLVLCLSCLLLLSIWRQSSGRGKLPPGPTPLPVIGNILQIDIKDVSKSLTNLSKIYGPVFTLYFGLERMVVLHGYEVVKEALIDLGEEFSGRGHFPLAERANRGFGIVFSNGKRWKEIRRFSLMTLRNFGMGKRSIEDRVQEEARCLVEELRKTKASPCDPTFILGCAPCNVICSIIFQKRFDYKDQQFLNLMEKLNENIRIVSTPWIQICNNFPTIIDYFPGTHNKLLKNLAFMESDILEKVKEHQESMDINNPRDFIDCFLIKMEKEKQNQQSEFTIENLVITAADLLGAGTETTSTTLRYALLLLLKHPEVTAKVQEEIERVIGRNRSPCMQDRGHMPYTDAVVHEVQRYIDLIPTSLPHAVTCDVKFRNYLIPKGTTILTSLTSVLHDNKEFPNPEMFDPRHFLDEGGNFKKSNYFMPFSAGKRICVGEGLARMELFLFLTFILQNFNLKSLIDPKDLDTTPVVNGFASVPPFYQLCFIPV

Cytochrome P450 1A2 = target: T2, Cytochrome P450 1A2 (Homo sapiens, UniProt P05177); test: Inhibition of human recombinant CYP1A2 assessed as reduction in metabolite formation using CEC as substrate incubated for 20 mins by fluorescence assay; assay type: ADME; summary of the method: as §4
T2 sequence (P05177 whole entry): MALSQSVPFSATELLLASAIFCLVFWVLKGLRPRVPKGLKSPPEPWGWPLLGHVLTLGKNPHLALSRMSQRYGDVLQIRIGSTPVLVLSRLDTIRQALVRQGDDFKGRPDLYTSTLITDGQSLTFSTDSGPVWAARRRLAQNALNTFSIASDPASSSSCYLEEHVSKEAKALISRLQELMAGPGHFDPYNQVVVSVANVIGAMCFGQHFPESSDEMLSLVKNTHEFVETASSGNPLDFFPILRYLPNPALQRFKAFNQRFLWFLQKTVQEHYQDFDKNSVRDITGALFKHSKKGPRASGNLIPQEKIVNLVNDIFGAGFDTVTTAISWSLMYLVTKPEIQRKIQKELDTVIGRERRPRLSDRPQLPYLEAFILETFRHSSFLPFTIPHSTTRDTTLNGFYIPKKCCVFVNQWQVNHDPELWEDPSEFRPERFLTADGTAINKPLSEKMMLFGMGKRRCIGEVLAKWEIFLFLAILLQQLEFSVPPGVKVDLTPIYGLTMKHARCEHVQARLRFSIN

Rattus norvegicus [14] = test: Reduction in amyloid beta 42 production in Sprague-Dawley rat plasma at 10 mg/kg, po measured after 3 to 4 hrs by ELISA relative to control; assay type: functional; summary of the method: as §3
Rattus norvegicus [15] = test: Reduction in amyloid beta 42 production in Sprague-Dawley rat brain at 10 mg/kg, po measured after 3 to 4 hrs by ELISA relative to control; assay type: functional; summary of the method: as §3
[16] = Ratio of drug concentration in brain of Sprague-Dawley rat at 10 mg/kg, po to IC50 of gamma-secretase in human SK-N-BE cells; assay type: ADME, organism-based; settings: in vivo
CYP3A4 [17] = target: T1, CYP3A4; test: Inhibition of CYP3A4 in human liver microsome assessed as enzyme residual activity pre-incubated for 30 min followed by midazolam addition incubated for 20 mins by LC-MS/MS analysis relative to control; assay type: ADME; settings: liver microsomes, probe midazolam, read-out: INH; summary of the method: as §5
[18] = Ratio of drug concentration in plasma of Sprague-Dawley rat at 10 mg/kg, po to IC50 of gamma-secretase in human SK-N-BE cells; assay type: ADME, organism-based; settings: in vivo

Row | CLint scaled at 0.2 µM [2] [mL/min/kg] | IC50 (Gamma-secretase) [nM] | SMILES | inhibition in vivo at 30 mg/kg (Rattus norvegicus [6]) [%] | inhibition in vivo at 30 mg/kg (Rattus norvegicus [7]) [%] | further results
1 | 835 | – | CCNC(=O)c1ccc(-c2c(C)nc3c(OCc4ccc(-c5ccccc5)cc4)cccn23)cn1.Cl | 28 | 13 | Ct [1]: 2.1 nmol/g; Ratio [3]: 75; concentration at 3 h [4]: 6.8 µM; CLint scaled at 0.2 µM [5]: 227 mL/min/kg; Kp at 3 h [8]: 0.3; Ratio [9]: 23
2 | 307 | 99 | CCNC(=O)c1ccc(-c2c(C)nc3c(OCc4ccc(-c5cccc(F)c5)cc4)cccn23)cn1 | 42 | 22 | –
3 | 790 | 180 | CCNC(=O)c1ccc(-c2c(C)nc3c(OCc4ccc(-c5ccccc5C(F)(F)F)cc4)cccn23)cn1 | – | – | –
4 | 147 | 37 | CNC(=O)c1ccc(-c2c(C)nc3c(OCc4ccc(-c5ccc(F)cc5)cc4)cccn23)cn1.Cl | 68 | 40 | Ct [1]: 7.1 nmol/g; Ratio [3]: 446; concentration at 3 h [4]: 17 µM; Kp at 3 h [8]: 0.44; Ratio [9]: 193
5 | – | 390 | CCn1[nH]c2cc(-c3c(C)nc4c(OCc5ccc(-c6ccc(F)cc6)cc5)cccn34)ccc2c1=O | – | – | –
6 | 167 | 69 | Cc1nc2c(OCc3ccc(-c4ccc(F)cc4)cc3)cccn2c1-c1ccc2c(=O)n(C)oc2c1.Cl | 81 | 29 | Ct [1]: 5.6 nmol/g; Ratio [3]: 304; concentration at 3 h [4]: 21 µM; Kp at 3 h [8]: 0.27; Ratio [9]: 81
7 | 38 | 61 | CCNC(=O)c1ccc(-c2c(C)nc3c(OCc4ccc(-c5cccc(C(F)(F)F)c5)cc4)cccn23)cn1 | 62 | 15 | –
8 | > 1000 | 220 | CCNC(=O)c1ccc(-c2c(C)nc3c(OCc4ccc(-c5ccccc5F)cc4)cccn23)cn1 | – | – | –
9 | 115 | 29 | CNC(=O)c1ccc(-c2c(C)nc3c(OCc4ccc(-c5ccc(F)cc5)cc4F)cccn23)cn1.Cl | 77 | 42 | concentration at 3 h [10]: 5.7 µM; IC50 (Cytochrome P450 2D6): > 10000 nM; Ct [1]: 3.5 nmol/g; activity at 20 min (CYP3A4 [11]): 109%; Ct [12]: 1.5 nmol/g; Activity (Mus musculus): Active; Ratio [3]: 561; IC50 (Cytochrome P450 2C9): > 10000 nM; Kp at 3 h [13]: 0.27; concentration at 3 h [4]: 16 µM; IC50 (Cytochrome P450 2C19): > 10000 nM; IC50 (Cytochrome P450 1A2): > 10000 nM; inhibition in vivo at 10 mg/kg (Rattus norvegicus [14]): 63%; inhibition in vivo at 10 mg/kg (Rattus norvegicus [15]): 23%; Ratio [16]: 51; activity at 20 min (CYP3A4 [17]): 104%; Kp at 3 h [8]: 0.23; Ratio [18]: 196; Ratio [9]: 121
10 | 214 | 90 | CCn1oc2cc(-c3c(C)nc4c(OCc5ccc(-c6ccc(F)cc6)cc5)cccn34)ccc2c1=O | 63 | 20 | –
11 | – | 210 | CCNC(=O)c1ccc(-c2c(C)nc3c(OCc4ccc(-c5ccc(C(F)(F)F)cc5)cc4)cccn23)cn1.Cl | 40 | 4 | CLH ([2]; microsomes, 0.75 h, 0.2 µM): Stable
12 | 345 | 92 | CCN1Cc2cc(-c3c(C)nc4c(OCc5ccc(-c6ccc(F)cc6)cc5)cccn34)ccc2C1=O | 59 | 10 | –
13 | 221 | 75 | CCNC(=O)c1ccc(-c2c(C)nc3c(OCc4ccc(-c5ccc(F)cc5)cc4)cccn23)cn1 | 43 | 22 | –
14 | – | > 2000 | CCn1sc2cc(-c3c(C)nc4c(OCc5ccc(-c6ccc(F)cc6)cc5)cccn34)ccc2c1=O | – | – | –
15 | – | > 2000 | CCn1c(=O)c2ccc(-c3c(C)nc4c(OCc5ccc(-c6ccc(F)cc6)cc5)cccn34)cc2n1C | – | – | –
